Bioassay records deposited in PubChem BioAssay by several laboratories.
CAL PDZ FP-1 – human CAL PDZ-peptide interaction inhibition | purified CAL PDZ, TMR-peptide fluorescence polarization, 1 h | inhibition, % at 20 µM | 0.02% of 330,000 active | AID 504414;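 active = highest replicate inhibition of at least 40%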;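 note: plate controls were DMSO neutral control wells for no effect and unlabeled competitor peptide control wells for full effect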
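material = purified tagged CAL PDZ domain construct (CerCALP) | buffer or medium = sodium phosphate/NaCl buffer pH 7.4 with TCEP, IgG, Thesit | reagent = TMR-labelled reporter peptide T*-PRC34 bound in PDZ groove | incubation = 1 h room-temperature incubation prior to read | measured by = fluorescence polarization (mP) | evaluation = percent inhibition from loss of millipolarization | control set = unlabelled peptide and DMSO controls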
RTF Ca sens act – cardiac RTF calcium sensitization; activation, % at 7.2 µM; IANBD-labeled TnC RTF fluorescence at EC20 calcium; 0% EC20 calcium, 100% full calcium; P19429+P45379; AID 493008; 0.24% of 340,000 active;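 active = activation above the mean over all tested compounds plus 3 SD, cut at about 30% in these data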;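 note: rise in fluorescence read as greater calcium sensitivity of cardiac thin filaments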
Cardiac RTF inh – cardiac RTF calcium desensitization; P19429+P45379; inhibition, % at 7.15 µM; IANBD-labeled cardiac RTF, Ca2+ fluorescence; 0.12% of 340,000 active;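 active = inhibition above the mean inhibition of all tested compounds plus 3 SD, cut at about 17% in these data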;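 note: assay run at fixed EC70 calcium of 1.6 mM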
Keap1-Nrf2 PPI – Keap1-Nrf2 (human) interaction inhibition | Keap1 Kelch-Nrf2 peptide fluorescence polarization, 1536-well | 0.15% of 340,000 active | AID 504523 | inhibition, % at 9.4 µM; in the data active = inhibition above about 12%; inconclusive = no clear call, values can overlap the other calls; inactive = below about 7.3%;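 note: human Keap1 Kelch domain with fluorescein labeled Nrf2 9mer peptide probe; 0% = neutral control wells and 100% = peptide positive control; higher means more block of Keap1 binding to Nrf2 peptide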
Target sequence (Q14145 whole entry, looked up, the tested form may be a part): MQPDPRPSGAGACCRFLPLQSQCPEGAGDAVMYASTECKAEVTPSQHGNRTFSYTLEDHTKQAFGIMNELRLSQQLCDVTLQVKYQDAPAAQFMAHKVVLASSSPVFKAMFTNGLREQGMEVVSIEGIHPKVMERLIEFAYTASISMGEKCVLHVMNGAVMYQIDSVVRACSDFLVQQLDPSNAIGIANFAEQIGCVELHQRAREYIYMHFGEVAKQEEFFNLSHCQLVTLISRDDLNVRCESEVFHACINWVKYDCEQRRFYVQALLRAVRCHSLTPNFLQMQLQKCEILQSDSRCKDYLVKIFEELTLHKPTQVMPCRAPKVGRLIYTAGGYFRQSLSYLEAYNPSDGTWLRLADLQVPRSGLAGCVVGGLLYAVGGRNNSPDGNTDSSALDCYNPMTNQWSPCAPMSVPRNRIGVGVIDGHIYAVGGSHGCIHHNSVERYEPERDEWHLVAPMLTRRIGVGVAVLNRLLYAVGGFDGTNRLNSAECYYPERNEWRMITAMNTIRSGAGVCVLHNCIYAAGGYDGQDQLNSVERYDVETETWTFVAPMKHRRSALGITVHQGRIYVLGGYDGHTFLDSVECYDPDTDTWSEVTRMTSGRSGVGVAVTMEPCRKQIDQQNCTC
CAL PDZ FP-2 – inhibitors of human CAL PDZ peptide binding; Q9HD26; purified CAL PDZ, TMR-peptide fluorescence polarization, 1 h; inhibition, % at 24.9 µM; 0.92% of 300,000 active; AID 602252;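 active = mean inhibition of at least 30% with at least half of replicates also reaching 30%; inconclusive = no clear call, values can overlap the other calls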;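 note: 0% = DMSO neutral control and 100% = excess unlabeled competitor peptide PRC23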
C-LANA FP – KSHV C-LANA DNA binding inhibition; inhibition, % at 9 µM; 0.078% of 340,000 active; MBP-C-LANA/FAM-LBS DNA binding, fluorescence polarization;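 active = highest replicate inhibition at or above 60% at 9 µM, even if other replicates fall short; inactive = all replicates below 60% inhibition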;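 note: 0% = neutral control wells and 100% = 4 µM acridine orange control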
* = called active by the depositor; ? = inconclusive; / = not tested or not shown; + = active, no number. Hits are enriched below; roughly 1.3% of the tested compounds scored in any of these assays.

SMILES	CAL PDZ FP-1	RTF Ca sens act	Cardiac RTF inh	Keap1-Nrf2 PPI	CAL PDZ FP-2	C-LANA FP
CCN(CC)S(=O)(=O)c1ccc(N2CCc3cc(OC)c(OC)cc3C2)nc1	-1	-4	-2	-4	50*	-1
Cc1c(C(=O)N2CCOCC2)c(S(=O)(=O)Nc2ccc(C(C)C)cc2)c(C)n1C	-1	0	-7	-1	48*	-1
CCN(C(=O)CN1C(=O)/C(=C/c2ccccc2)SC1=S)C1CCS(=O)(=O)C1 (centres undefined)	0	0	2	-4	72*	1
COc1ccc(N(CC(=O)NCCc2ccc(OC)c(OC)c2)S(=O)(=O)c2c(C)noc2C)cc1	0	-1	-3	2	73*	0
O=C(Nc1cccc2ccccc12)/C(=C/c1ccc([N+](=O)[O-])cc1)NC(=O)c1ccccc1	-1	3	-15	4	68*	-1
COc1cc2c(cc1NC(=S)NC(=O)c1c(OC)cccc1OC)oc1ccccc12	-2	-2	-11	-1	1	-1
O=C(CCl)N1c2ccccc2CCc2ccccc21	-16	-1	-8	3	46*	0
Cc1ccc(NC(=O)CCCn2c(=S)[nH]c3ccsc3c2=O)cc1C	-3	-2	-6	-5	-3	0
c1cc2ccc3ccc(-n4cnnn4)c4ccc(c1)c2c34	/	4	-2	-6	119*	-5
CC(C)CNC(=O)COC(=O)c1n[nH]c2ccccc12	8	-2	-9	0	61*	4
COc1ccccc1CC(NC(C)=O)C(=O)NC1CCN(C(=O)c2ccc([N+](=O)[O-])cc2)CC1 (centres undefined)	-1	-1	-3	-2	2	2
COc1cccc(CNS(=O)(=O)c2c(C(=O)N3CCCC3)c(C)n(C)c2C)c1	-1	-3	-5	1	-1	0
COc1ccc(CC(NC(C)=O)C(=O)NC2CCN(C(=O)c3ccc([N+](=O)[O-])cc3)CC2)cc1OC (centres undefined)	16	4	6	-1	77*	2
O=C(COc1ccc(Br)cc1)Nc1ccccc1C(=O)N1CCOCC1	-1	-3	2	2	-5	1
Cn1nc(N)c2c(-c3ccc(Cl)cc3)c(C#N)c(N)nc21	-3	11	-1	1	/	-1
COC(=O)CN1C(=O)S/C(=C/c2ccc(N3CCCCC3)o2)C1=O	0	322*	-291	-132	-2	-44
COc1ccc(C(=O)NCC(=O)OCC(=O)c2ccc(Cl)cc2)cc1OC	0	0	4	-7	34*	-1
COC(=O)Cc1nnc(Nc2cccc(C)c2)c2ccccc12	-1	0	1	-5	30*	0
O=C1C(c2ccccc2)=[N+]([O-])c2ccccc21	1	9	6	2	-4	2
COc1ccc(CC(=O)NCC(=O)N/N=C/c2ccc(C)o2)cc1	-3	-3	-13	0	-2	1
CC(C)(C)NC(=O)/C(=C\c1ccccc1F)NC(=O)c1ccc([N+](=O)[O-])cc1	-1	-2	-4	-5	70*	1
Cc1cc([N+](=O)[O-])nn1CC(=O)N(C)C1CCCCC1	-1	-8	-2	0	54*	-1
Cc1c(NC(=S)NC(=O)c2ccccc2Br)c(=O)n(-c2ccccc2)n1C	-1	6	-4	-2	-6	-1
CCCc1cc(C(=O)N/N=C/c2ccc(C)o2)c2ccccc2n1	-4	1	7	-1	-7	-1
CCN(CC)c1ccc2c(-c3ccc(S(=O)(=O)O)cc3S(=O)(=O)[O-])c3ccc(=[N+](CC)CC)cc-3oc2c1	171*	248*	-336	82*	+	121*
SMILES	CAL PDZ FP-1	RTF Ca sens act	Cardiac RTF inh	Keap1-Nrf2 PPI	CAL PDZ FP-2	C-LANA FP
CCc1ccc(C(=O)Nc2ccc3c(c2)n(C)c(=O)n3C)cc1	-1	6	-9	-5	/	1
Cc1ccc2[nH]c(=O)c(COC(=O)C3CCCCC3)cc2c1	0	3	1	2	+	2
Cc1ccccc1NC(=O)CSc1nnc(-c2ccco2)c(-c2ccco2)n1	0	-4	-5	-3	-1	1
O=C(CN1C(=O)CCOc2ccccc21)Nc1ccc(Cl)c(S(=O)(=O)N2CCOCC2)c1	-2	4	-1	-3	-5	-1
CCN(CC)S(=O)(=O)c1ccc(N/N=C/c2cc(OC)c(OC)cc2OC)nc1	-3	-16	-10	-2	1	-2
O=Cc1cc(-c2ccccc2)[nH]c1-c1ccccc1	0	0	-9	-5	2	1
CN(C)CCNC(=O)c1cccc(S(=O)(=O)Nc2ccccc2F)c1	-2	-5	6	1	-2	0
C=CCOc1ccc(/C=C/C(=O)OCC(=O)N(C)C2CCS(=O)(=O)C2)cc1 (centres undefined)	-2	-4	-1	5	2	2
COc1ccc(Br)cc1CNc1ccc2[nH]c(=O)[nH]c2c1	-1	-2	-7	-7	67*	0
CCN(CC)S(=O)(=O)c1ccc(N2CC(C(=O)N3Cc4ccccc4CC3C(N)=O)CC2=O)cc1 (centres undefined)	1	0	-5	-6	-2	1
CCOc1cc(C(=O)Nc2ccc(S(=O)(=O)N3CCCCC3)cc2)ccc1OCC(=O)N1CCOCC1	-1	4	-10	0	-43	0
O=C(NCC(c1ccco1)N1CCCC1)c1sc2cc(F)ccc2c1Cl (centres undefined)	-2	6	-4	-1	2	-1
CC(C)n1cc(/C=N/Nc2ccc(C(=O)O)cc2)c2ccccc21	0	0	-8	0	71*	0
CCOC(=O)c1cnn(-c2ccccc2)c1NC(=O)CN1CCCCC1	1	2	-5	7	34*	9
COC(CNC(=O)C(=O)NCC1OCCN1S(=O)(=O)c1ccccc1)OC (centres undefined)	-3	0	-8	3	4	-1
C=CCn1c(O)c(N=NC(=O)CNC(=O)/C=C/c2ccc(OC)cc2)c2ccccc21	0	2	1	-1	59*	-1
COc1ccc(CNC(=O)C2CCN(c3cc(C(=O)Nc4cccc(OC)c4)ccn3)CC2)cc1	-3	-6	2	4	-4	1
CN(C)CCNc1nc(S(=O)(=O)c2ccccc2)c(Cl)s1	-1	-1	-6	-3	83*	0
O=S(=O)(Nc1cccnc1)c1ccc(Br)c2ccccc12	1	5	1	-7	/	-2
Cc1cc(O)c(Sc2ccc(Cl)cc2)c(=O)[nH]1	1	5	-8	2	55*	-1
COC(=O)c1ccccc1NC(=O)CCCN1C(=O)C(c2ccccc2)Oc2cccnc21 (centres undefined)	-4	-2	-5	0	/	2
Cc1noc(C)c1C(=O)Nc1ccccc1N1CCCC1	-1	-3	-2	2	-8	1
COc1cc(OC)cc(C(=O)OC(C)C(=O)NC2CCCc3ccccc32)c1 (centres undefined)	0	-3	-1	-1	61*	1
COCCNC(=O)CCc1nnc2ccc(N3CCC(C)CC3)nn12	0	-3	-5	0	-1	0
